In the library only some 1.5% were active in any assay of this set; here they are far more common.
SIAE inh: human SIAE inhibition, primary screen. SIAE FP-Rh probe binding, fluorescence polarization. inhibition, % at 9.66 µM. hit rate 0.69% among 370,000. AID 1053197;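 active = inhibition above a cutoff: mean of compounds within the control limits plus 3 SD of those, cut at about 17% in these data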;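 also: 0% = plate median of compound wells and 100% = probe without SIAE protein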
TCR CD3 inh: human TCR-CD3 binding inhibition | inhibition, % at 9.4 µM | AID 651800 | TAMRA-labeled TCR probe fluorescence, biochemical | hit rate 0.37% among 360,000; in the data active = inhibition above about 19%;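 also: recombinant mutant TCR 2C K166C tagged with TAMRA read by polarization; 0% = receptor in buffer alone and 100% = receptor with positive control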
HTRA1 inh: blocks human HTRA1 serine peptidase | Q92743 | recombinant HTRA1, FP-rhodamine activity-based probe, fluorescence polarization | inhibition, % at 5.96 µM | hit rate 0.5% among 340,000; in the data active = inhibition above about 36%;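 also: 0% = enzyme with DMSO and 100% = wells lacking enzyme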
DAGLB inh: blocks human DAGLB lipase activity | Q8NCG7 | HEK293T DAGLB membrane lysate, EnzChek fluorogenic substrate | inhibition, % at 5.17 µM | hit rate 0.059% among 340,000; in the data active = inhibition above about 34%;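 also: 0% = enzyme with vehicle and 100% = wells lacking enzyme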
mABHD4 FP: ABHD4 (mouse) inhibition, primary FP screen; purified mABHD4, FP-Rh probe fluorescence polarization; inhibition, % at 8.92 µM; hit rate 0.54% among 370,000; AID 720543;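 active = inhibition exceeding the mean over every tested compound plus 3 SD, cut at about 30% in these data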;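 also: 0% = plate median of compound wells and 100% = S159A mutant with DMSO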
Target sequence (Q8VD66 whole entry, looked up): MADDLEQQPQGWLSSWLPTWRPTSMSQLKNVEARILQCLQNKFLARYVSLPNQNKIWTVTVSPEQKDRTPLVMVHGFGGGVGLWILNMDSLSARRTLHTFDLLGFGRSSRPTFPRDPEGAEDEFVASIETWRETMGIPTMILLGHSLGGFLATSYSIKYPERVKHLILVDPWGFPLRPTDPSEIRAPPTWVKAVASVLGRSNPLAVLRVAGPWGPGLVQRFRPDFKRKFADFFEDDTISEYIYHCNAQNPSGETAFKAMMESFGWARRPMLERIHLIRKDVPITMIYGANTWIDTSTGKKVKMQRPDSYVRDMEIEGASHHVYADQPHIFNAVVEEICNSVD
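Doses – 8.92 µM, single dose · Material – wild-type mouse ABHD4 protein · Replication – single well per compound (singlicate) · Measure – percent inhibition of probe binding, normalized to plate controls · Schedule – 45 min compound pre-incubation plus 60 min probe step, 25 °C · Detection – fluorescence polarization with parallel and perpendicular emission, 525/598 nm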
SIAE inh conf: confirmation of human SIAE inhibitors. shares compounds with SIAE inh. SIAE FP-Rh activity-based probe, fluorescence polarization. inhibition, % at 9.66 µM. hit rate 13% among 2,300;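 active = mean inhibition of the replicates above the hit cutoff set in the primary screen, cut at about 17% in these data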;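 also: 0% = SIAE with DMSO and probe and 100% = probe without SIAE; inhibitors lower polarization as more probe stays unbound to SIAE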
* marks the source's active call; other numbers are inactive results; x = no result shown.

SMILES	SIAE inh	TCR CD3 inh	HTRA1 inh	DAGLB inh	mABHD4 FP	SIAE inh conf
Cc1cccc(/C(N)=N/OC(=O)c2ccc(F)cc2)c1	20.5*	-2.7	2.3	-8.3	2.9	-1.0
CSc1nnc([C@@H](NC(=O)OC(C)(C)C)C(C)C)o1	18.4*	7.3	6.1	-1.7	-4.5	9.0
Oc1cccc2ccc(/C=C/c3c(F)cccc3Cl)nc12	4.7	-1.5	16.1	-20.3	8.7	x
C=CCN1[C@@H](CC(C)C)COc2cccc(NCCCN3CCOCC3)c2S1(=O)=O	3.4	-3.1	x	x	-0.3	x
O=C(COc1ccc2ccccc2c1)Nc1nc2ccccc2[nH]1	-6.8	-2.6	-1.6	-0.8	-0.5	x
O=c1c2[nH]c3ccccc3c2ncn1CCC1=CCCCC1	2.1	-7.0	-0.3	0.3	1.3	x
CN1C(=O)[C@H]2[C@@H](c3ccc(C(F)(F)F)cc3)N[C@]3(CCCN(Cc4ccc(Cl)cc4)C3=O)[C@H]2C1=O	-4.4	1.2	-1.2	-4.2	3.8	x
O=C(NNC(=O)c1cccs1)c1ccc(Cl)c(S(=O)(=O)N2CCCC2)c1	7.2	-0.9	-0.8	1.9	-3.6	x
N=c1n(CCN2CCOCC2)c2ccccc2n1CC(=O)c1ccc(Cl)c(Cl)c1	19.2*	2.4	-13.2	-0.9	-5.7	3.3
CC(C)C1Oc2ccccc2N(CC(=O)N2CCOCC2)C1=O (configuration not stated)	27.2*	0.9	12.3	-0.8	1.8	-5.0
Cc1cccc(OCCn2cc(/C=N/NC(=O)c3ccncc3)c3ccccc32)c1	30.9*	6.8	6.2	2.3	7.4	-2.7
CN(C)c1ccc(NC(=O)Nc2csc3ccccc23)cc1	17.5*	8.3	x	x	15.8	8.9
O=C(NCc1ccccc1)[C@H]1CCCN1C(=O)[C@H]1CCCN1C(=O)C1CCCCC1	1.3	-5.5	x	x	-1.1	x
Cc1ccc(S(=O)(=O)Nc2ccc3c(c2)CC(=O)N([C@H](C)CO)C[C@@H](C)[C@H](CN(C)S(=O)(=O)c2ccccc2)O3)cc1	3.0	3.2	0.9	-1.2	1.4	x
COc1ccc2c(Cl)c(C(=O)N/N=C/c3c(C)[nH]c4ccccc34)sc2c1	23.3*	-8.1	0.0	-1.2	7.4	10.2
CN(C)c1ccc(NC(=O)c2sc(SCC(=O)Nc3ccc(Br)cc3)nc2N)cc1	5.7	-2.1	0.5	11.9	-7.5	x
COC(=O)[C@]12C[C@H](CC(=O)N3CCSCC3)C(=O)N(Cc3ccc(Cl)cc3Cl)C1=C[C@H](C(C)C)O[C@@H]2C1CC1	6.7	x	x	x	-5.4	x
C=CCn1c(CNC(=O)c2cccs2)nnc1SCC(=O)c1ccc(Br)cc1	28.3*	1.6	-12.5	-1.2	-5.3	1.9
C[n+]1cccc2c(Br)ccc([O-])c21	10.3	7.2	17.1	3.8	11.4	x
COc1ccc(S(=O)(=O)N2CCCCCC2)cc1C(=O)N1CCN(c2ccccc2C)CC1	2.2	-1.4	-18.8	-4.0	8.9	x
Cc1cc(=O)[nH]c2cc(O)ccc12	0.8	2.4	2.0	-1.0	0.9	x
CCOC(=O)N1CCN(S(=O)(=O)c2ccc(C(=O)NNc3nc4c(C)cc(C)cc4s3)cc2)CC1	7.4	-10.7	x	x	15.9	x
COc1ccc(C2CC(=O)C(c3ccc4ccccc4c3)=CN2Cc2ccccc2)cc1 (configuration not stated)	-3.2	-0.1	x	x	-6.5	x
O=C(N[C@H](Cc1ccccc1)C(=O)NCC1CCCO1)[C@H]1O[C@@H](n2ccc(=O)[nH]c2=O)[C@H](O)[C@@H]1O (some centres not stated)	2.3	-6.8	x	x	5.1	x
CCN(c1ccccc1)S(=O)(=O)c1cc(NC(=O)C2CC2)ccc1Cl	-9.1	0.3	-6.1	-2.4	-3.5	x
SMILES	SIAE inh	TCR CD3 inh	HTRA1 inh	DAGLB inh	mABHD4 FP	SIAE inh conf
O=C(C1CCC(CNc2nc(=S)[nH]c3ccccc23)CC1)N1CCN(c2ccc(F)cc2)CC1 (configuration not stated)	20.0*	-2.4	-7.5	3.1	-2.0	-11.8
COc1ccc(Nc2ccc(S(=O)(=O)N3CCCCC3)cc2[N+](=O)[O-])cc1Cl	24.7*	3.7	6.0	14.1	13.8	-1.0
COc1ccc2[nH]c3c(N4CCC(O)(c5cccc(C(F)(F)F)c5)CC4)ncnc3c2c1	17.8*	-4.3	-14.1	0.2	17.7	14.8
CC1(C)CC(=O)C(C=NCC(N)=O)=C(O)C1	17.7*	6.8	0.4	-1.2	-3.0	-1.1
Cc1ccc(C2Nc3cccc4cccc(c34)N2)s1	27.2*	5.1	14.0	10.3	8.2	12.6
N#CC1=C(N)n2c(s/c(=C\c3cccs3)c2=O)=C(C#N)C1c1cccs1 (configuration not stated)	-16.3	-2.3	-13.3	0.8	-10.8	x
CCOc1ccc(C(=O)CCC(=O)Nc2ncccc2O)cc1	7.4	-5.3	-5.9	1.9	8.3	x
C[C@H](CO)N1C[C@H](C)[C@H](CN(C)S(=O)(=O)c2ccccc2)Oc2ccc(NC(=O)NC3CCCCC3)cc2CC1=O	29.6*	-5.2	-2.0	-1.8	-7.2	-0.3
